system: Clostridium perfringens; assay: Antimicrobial activity against Clostridium perfringens assessed as percent resistant isolates after 48 hrs by agar dilution method in presence of 4 ug/ml beta-lactamase inhibitor Tazobactam; assay type: functional
Summary of the method: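 CLSI agar dilution on recent Korean clinical anaerobe isolates. Inoculum 10^5 CFU per spot by replicator. Plates incubated in an anaerobic chamber at 37°C for 48 h. For piperacillin plus tazobactam, tazobactam was held constant at 4 μg/ml. Resistance and susceptibility rates derived from MICs.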

With `CCN1CCN(C(=O)N[C@@H](C(=O)N[C@@H]2C(=O)N3[C@@H]2SC(C)(C)[C@@H]3C(=O)O)c2ccccc2)C(=O)C1=O` [PIPERACILLIN] the Activity was 0%.

system: Clostridium perfringens; assay: Antimicrobial activity against Clostridium perfringens assessed as percent resistant isolates after 48 hrs by agar dilution method; assay type: functional

`Cc1ncc([N+](=O)[O-])n1CCO` [METRONIDAZOLE] and `O=C(N[C@H](CO)[C@H](O)c1ccc([N+](=O)[O-])cc1)C(Cl)Cl` [CHLORAMPHENICOL] are the same in Activity: 0% for the first, 0% for the second.

`CO[C@@]1(NC(=O)Cc2cccs2)C(=O)N2C(C(=O)O)=C(COC(N)=O)CS[C@@H]21` [CEFOXITIN] and `CO[C@@]1(NC(=O)C2SC(=C(C(N)=O)C(=O)O)S2)C(=O)N2C(C(=O)O)=C(CSc3nnnn3C)CS[C@@H]21` (some centres undefined) [CEFOTETAN] are the same in Activity: 0% for the first, 0% for the second.

`CCN1CCN(C(=O)N[C@@H](C(=O)N[C@@H]2C(=O)N3[C@@H]2SC(C)(C)[C@@H]3C(=O)O)c2ccccc2)C(=O)C1=O` [PIPERACILLIN] and `C[C@@H](O)[C@H]1C(=O)N2C(C(=O)O)=C(S[C@@H]3CN[C@H](C(=O)N(C)C)C3)[C@H](C)[C@H]12` [MEROPENEM] are the same in Activity: 0% for the first, 0% for the second.

First: CCC[C@@H]1C[C@@H](C(=O)N[C@@H]([C@H]2O[C@H](SC)[C@H](O)[C@@H](O)[C@H]2O)[C@H](C)Cl)N(C)C1 [CLINDAMYCIN]
Second: C[C@@H](O)[C@H]1C(=O)N2C(C(=O)O)=C(SCCNC=N)C[C@H]12 [IMIPENEM ANHYDROUS]
The Activity of the first is higher: 7% for the first, 0% for the second.
